# Assay results gathered from unrelated publications.
# Compare with care: the assays were run in different laboratories.
# Target: Protein kinase C eta type (PRKCH, Homo sapiens, UniProt P24723)
Compound,test,setting,measurement,result
C[C@@H]1CCN(c2nccc(-c3cnn4ncccc34)n2)C1,binding,1 µM,remaining binding,83%
CN(c1ccnc(CNc2nc(Nc3ccc4c(c3)CC(=O)N4)ncc2C(F)(F)F)n1)S(C)(=O)=O,"cell-free assay, competition with immobilised ligand",1 µM,remaining binding,100%
CNC(=O)c1cc(Oc2ccc(NC(=O)Nc3ccc(Cl)c(C(F)(F)F)c3)cc2)ccn1,"enzyme activity, inhibitor",10 µM,inhibition,0%
CCCOc1ccc(OC)c(F)c1C(=O)c1ccc(C(=O)N[C@@H]2CNC[C@H]2NC(=O)c2ccc3[nH]ncc3c2)cc1,"enzyme activity, inhibitor",10 µM,remaining activity,16%
Cc1sc(C(=O)NC2COC2)cc1-n1cc(NC(=O)Nc2c(F)cccc2Cl)cn1,"enzyme activity, inhibitor",10 µM,remaining activity,91.6%
CNCc1ccccc1-c1csc([C@H](C)Nc2nc(C)nc3cc(OC)c(OC)cc23)c1,"cell-free assay, competition with immobilised ligand",1 µM,remaining binding,100%
CC/C(=N\NC(=O)NCc1cccc(O)c1)c1ccc(O)c(C)c1O,"enzyme activity, inhibitor",0.1 µM,inhibition,44.8%
Cc1cc(NC(=O)c2cccc3cc(-c4cccc5[nH]nc(N)c45)ccc23)ccc1F,"enzyme activity, inhibitor",0.1 µM,activity vs control,109%
COc1cc2ncnc(Nc3ccc(Oc4ccccc4)cc3C)c2cc1OC,"enzyme activity, inhibitor",1 µM,inhibition,7%
CN1CC(Oc2cnc(C#N)cc2-c2ccn3nc(NC(=O)C4CC4)cc3c2)C1,"enzyme activity, inhibitor",1 µM,inhibition,-11%
Cn1cnc(Br)c1C1=CN(c2ncnc3[nH]cnc23)CCS1,"enzyme activity, inhibitor, radiometric",50 nM,inhibition,29.7%
CC(C)CC(=O)N1CCc2nc(-c3ccc(Br)cc3)nc(N(C)Cc3ccccc3)c2C1,"cell-free assay, competition with immobilised ligand",0.1 µM,remaining binding,94%
CCCS(=O)(=O)Nc1ccc(F)c(C(=O)c2c[nH]c3ncc(-c4ccc(Cl)cc4)cc23)c1F,"enzyme activity, inhibitor",1 µM,inhibition,< 10%
CC(=O)c1c(NS(C)(=O)=O)c2cc(-c3ccc(Cl)cc3)c(-c3ccc(Cl)cc3Cl)nc2n(C)c1=O,"cell-free assay, competition with immobilised ligand",1 µM,remaining binding,91%
Cn1cncc1C1=CN(c2ncnc3[nH]cnc23)CCS1,"enzyme activity, inhibitor, radiometric",50 nM,inhibition,15.8%
CC(C)(O)c1cncc(-c2nc3ccc(F)cc3n2C2CC2)c1,"cell-free assay, competition with immobilised ligand",1 µM,remaining binding,98%
COc1cc(-c2cc(-c3ccc(N4CCNCC4)cc3)cnc2C)cc(OC)c1OC,"enzyme activity, inhibitor",0.1 µM,inhibition,2%
CC(C)c1ccc(NC(=O)c2cccs2)c(-c2nc3ccccc3[nH]c2=O)c1,"enzyme activity, inhibitor",1 µM,activity vs control,108%
CS(=O)(=O)NCC[C@H](NC(=O)c1cncc2c1cnn2-c1ccc(F)cc1)c1ccnc(S(C)(=O)=O)c1,"cell-free assay, competition with immobilised ligand",1 µM,remaining binding,80%
